# Measurements published in ChEMBL document CHEMBL1121573, “2-(Aminomethyl)phenols, a new class of saluretic agents. 1. Effects of nuclear substitution” (J Med Chem, 1980).
# Columns and labels:
# Canis familiaris [1] = experiment: Compound administered intravenously at a dose of 5 mg/kg was evaluated for salidiuretic activity measured as sodium ion excretion in Dog; assay type: ADME, organism-based, Canis lupus familiaris, Urine; set-up: dose 5 mg/kg, route intravenous; conditions: in vivo, iv
# In short: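 Conditioned female mongrel dogs, postabsorptive, water-loaded (500 mL po) 1 h before sodium pentobarbital anesthesia (30 mg/kg iv). Bladder catheter; creatinine 4 g sc; phosphate–mannitol buffer pH 7.4 infused (3.0 mL/min) throughout. […] Urine Na+ measured; response scored 0–6.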
# Rattus norvegicus [2] = experiment: Oral diuretic activity was evaluated by measuring Cl- excretion in Rat at 9 mg/kg […] ( 0-5 hr ); assay type: ADME, organism-based, Urine; set-up: dose 9 mg/kg; conditions: in vivo
# In short: (§1)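 Female Charles-River rats (150–170 g) were kept overnight on a sugar diet with water ad libitum. Test substance was dissolved in DMF and diluted with water containing Tween 80 to a final 4% DMF vehicle, then given po in 5.0 mL. Rats were housed three per metabolism cage, and 0–5 h urine was assayed for Na⁺, K⁺ and Cl⁻ alongside concurrent placebo groups. Values are mequiv × 100 per cage, geometric means of three cages per dose.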
# Rattus norvegicus [3] = experiment: Oral diuretic activity was evaluated by measuring Cl- excretion in Rat at 27 mg/kg after po administration ( 0-5 hr ); conditions: in vivo
# Rattus norvegicus [4] = species: Rattus norvegicus; experiment: Time taken for the decrease in arterial pressure was measured; assay type: functional, Artery
# Canis familiaris [5] = experiment: Oral diuretic activity was evaluated by measuring Cl- excretion in dog at 5 mg/kg after […] ( 0-6 hr ); assay type: ADME, organism-based, Canis lupus familiaris, Urine; set-up: dose 5 mg/kg, route intraperitoneal; conditions: in vivo
# [6] = Evaluated for salidiuretic activity measured as sodium ion excretion in Rat, administered orally at a dose of 16.5 mg/kg; assay type: organism-based; set-up: dose 16.5 mg/kg; conditions: Urine
# In short: (§2)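 Female Charles-River rats (150–170 g), overnight on sugar diet with water ad libitum. Compound dissolved in DMF, diluted with water containing Tween 80 (final 4% DMF), given po in 5.0 mL; concurrent vehicle placebo. Three rats per metabolism cage; 0–5 h urine analysed for Na+, K+, Cl-. Values: mequiv × 100 per cage, geometric means of three cages per dose; scored 0–6 by Na+.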
# Rattus norvegicus [7] = experiment: Oral diuretic activity was evaluated by measuring Cl- excretion in Rat at 81 mg/kg after po administration ( 0-5 hr ); conditions: in vivo
# Rattus norvegicus [8] = experiment: Oral diuretic activity was evaluated by measuring K+ excretion in Rat at 3 mg/kg […] ( 0-5 hr ); assay type: ADME, organism-based, Urine; set-up: dose 3 mg/kg; in short: as §1
# Canis familiaris [9] = experiment: Oral diuretic activity was evaluated by measuring Na+ excretion in dog at 5 mg/kg after ip administration ( 0-6 hr ); assay type: ADME, organism-based, Canis lupus familiaris, Urine; set-up: dose 5 mg/kg, route intraperitoneal; conditions: in vivo
# In short: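 Urine collected over 0–6 h: spontaneous voids were pooled with bladder urine taken by catheterization at 6 h. Urine volume was measured, and aliquots were analysed for Na+, K+ and Cl− by standard methods. Electrolyte excretion is reported as geometric means.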
# [10] = Compound administered orally at a dose of 5 mg/kg was evaluated for salidiuretic activity measured as sodium ion excretion in Rat; assay type: organism-based; set-up: dose 5 mg/kg; conditions: Urine; in short: as §2
# Rattus norvegicus [11] = experiment: Oral diuretic activity was evaluated by measuring K+ excretion in Rat at 27 mg/kg after po administration ( 0-5 hr ); conditions: in vivo
# Rattus norvegicus [12] = experiment: Oral diuretic activity was evaluated by measuring Na+ excretion in Rat at 81 mg/kg […] ( 0-5 hr ); assay type: ADME, organism-based, Urine; set-up: dose 81 mg/kg
# In short: (§3)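 Female Charles-River rats (150–170 g) were kept overnight on a sugar diet with water ad libitum. Compound was dissolved in DMF, then diluted with water containing Tween 80 (3 drops/100 mL) to a final 4% DMF, and given po in 5.0 mL. Rats were housed three per metabolism cage. Urine from 0–5 h was analysed for Na+, K+ and Cl−, with concurrent placebo controls. Values are mequiv × 100 per cage, geometric mean of three cages per dose.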
# Rattus norvegicus [13] = experiment: Maximum fall in mean arterial blood pressure was measured in SH rats when compound was administered at 30 mg/kg perorally; assay type: functional; conditions: route oral
# Rattus norvegicus [14] = experiment: Oral diuretic activity was evaluated by measuring K+ excretion in Rat at 81 mg/kg after […] ( 0-5 hr ); assay type: ADME, organism-based, Urine; set-up: dose 81 mg/kg; conditions: in vivo; in short: as §1
# Canis familiaris [15] = experiment: Oral diuretic activity was evaluated by measuring K+ excretion in dog at 5 mg/kg after ip administration ( 0-6 hr ); assay type: ADME, organism-based, Canis lupus familiaris, Urine; set-up: dose 5 mg/kg, route intraperitoneal; conditions: in vivo
# In short: (§4)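 Spontaneous urine was pooled with bladder urine collected by catheterization at 6 h. Volume was measured and Na+, K+ and Cl− were determined by standard methods. Values are geometric means.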
# Rattus norvegicus [16] = experiment: Evaluated for salidiuretic activity measured as sodium ion excretion in Rat, administered orally at a dose of 50 mg/kg; assay type: functional, Urine; set-up: unit not given beside the values; conditions: route oral; in short: as §2
# Rattus norvegicus [17] = experiment: Oral diuretic activity was evaluated by measuring Na+ excretion in Rat at 27 mg/kg after […] ( 0-5 hr ); assay type: ADME, organism-based, Urine; set-up: dose 27 mg/kg; in short: as §3
# Canis familiaris [18] = experiment: Oral diuretic activity was evaluated by measuring Na+ excretion in dog at 1 mg/kg after ip administration ( 0-6 hr ); assay type: ADME, organism-based, Canis lupus familiaris, Urine; set-up: dose 1 mg/kg, route intraperitoneal; conditions: in vivo; in short: as §4
# Rattus norvegicus [19] = experiment: Oral diuretic activity was evaluated by measuring K+ excretion in Rat at 9 mg/kg […] ( 0-5 hr ); assay type: ADME, organism-based, Urine; set-up: dose 9 mg/kg; in short: as §1
# Canis familiaris [20] = experiment: Oral diuretic activity was evaluated by measuring Cl- excretion in dog at 1 mg/kg after […] ( 0-6 hr ); assay type: ADME, organism-based, Canis lupus familiaris, Urine; set-up: dose 1 mg/kg, route intraperitoneal; conditions: in vivo
# Rattus norvegicus [21] = experiment: Compound administered orally at a dose of 1 mg/kg was evaluated for salidiuretic activity measured as sodium ion excretion in Rat; conditions: in vivo, po
# Rattus norvegicus [22] = experiment: Oral diuretic activity was evaluated by measuring Na+ excretion in Rat at 3 mg/kg […] ( 0-5 hr ); assay type: ADME, organism-based, Urine; set-up: dose 3 mg/kg; conditions: in vivo, ip; in short: as §3
# Rattus norvegicus [23] = experiment: Oral diuretic activity was evaluated by measuring Na+ excretion in Rat at 9 mg/kg […] ( 0-5 hr ); assay type: ADME, organism-based, Urine; set-up: dose 9 mg/kg; conditions: in vivo, ip; in short: as §3
# Canis familiaris [24] = experiment: Oral diuretic activity was evaluated by measuring K+ excretion in dog at 1 mg/kg after […] ( 0-6 hr ); assay type: ADME, organism-based, Canis lupus familiaris, Urine; set-up: dose 1 mg/kg; conditions: in vivo; in short: as §4
# Rattus norvegicus [25] = experiment: Oral diuretic activity was evaluated by measuring Cl- excretion in Rat at 3 mg/kg after […] ( 0-5 hr ); assay type: ADME, organism-based, Urine; set-up: dose 3 mg/kg, route intraperitoneal; conditions: in vivo
compound,measurement,setting,value
COc1c(Cl)c(O)c(CN)c(OC)c1Cl.Cl,Diuretic activity,Canis familiaris [1],> 900
same,Diuretic activity,Rattus norvegicus [2],2.36
same,Diuretic activity,Rattus norvegicus [3],2.51
same,Duration,Rattus norvegicus [4],12 h
same,Diuretic activity,Canis familiaris [5],54.5
same,Diuretic activity,[6],3.3
same,Diuretic activity,Rattus norvegicus [7],3.26
same,Diuretic activity,Rattus norvegicus [8],0.26
same,Diuretic activity,Canis familiaris [9],42.5
same,Diuretic activity,[10],2.6
same,Diuretic activity,Rattus norvegicus [11],0.42
same,Diuretic activity,Rattus norvegicus [12],2.17
same,MAP,Rattus norvegicus [13],19 mmHg
same,Diuretic activity,Rattus norvegicus [14],0.39
same,Diuretic activity,Canis familiaris [15],8
same,Diuretic activity,Rattus norvegicus [16],3.6
same,Diuretic activity,Rattus norvegicus [17],1.61
same,Diuretic activity,Canis familiaris [18],17.78
same,Diuretic activity,Rattus norvegicus [19],0.42
same,Diuretic activity,Canis familiaris [20],24.67
same,Diuretic activity,Rattus norvegicus [21],0.7
same,Diuretic activity,Rattus norvegicus [22],0.86
same,Diuretic activity,Rattus norvegicus [23],1.58
same,Diuretic activity,Canis familiaris [24],4.78
same,Diuretic activity,Rattus norvegicus [25],1.25
